From ChEMBL document CHEMBL3860088, “Design, synthesis, and evaluation of novel porcupine inhibitors featuring a fused 3-ring system based on the 'reversed' amide scaffold” (Bioorg Med Chem, 2016)
The source made the active and inactive calls. The calls are words filed in the database; no cut-off is given here.

Tests used:
[1] = Solubility of the compound in FaSSIF at pH 6.5 at 4 mg/ml by LC-MS/MS analysis; format: physicochemical
In short: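 HCl salt suspended at 4 mg/mL in FaSSIF (pH 6.5), shaken 1 h, then equilibrated overnight at room temperature. After centrifugation, supernatant concentration was measured by LC-MS/MS.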

[2] = Half life in rat liver microsomes at 1 uM preincubated for 10 mins followed by NADPH addition measured for 30 to 60 mins by LC-MS/MS analysis; format: ADME
CYP3A4 = CYP3A4 (Homo sapiens, UniProt P08684); assay: Inhibition of CYP3A4 in human liver microsomes at 10 uM using midazolam as substrate preincubated for 10 mins followed by NADPH addition measured after 10 mins by LC-MS/MS analysis; format: ADME; conditions: probe midazolam
Chain of CYP3A4 (P08684 whole entry): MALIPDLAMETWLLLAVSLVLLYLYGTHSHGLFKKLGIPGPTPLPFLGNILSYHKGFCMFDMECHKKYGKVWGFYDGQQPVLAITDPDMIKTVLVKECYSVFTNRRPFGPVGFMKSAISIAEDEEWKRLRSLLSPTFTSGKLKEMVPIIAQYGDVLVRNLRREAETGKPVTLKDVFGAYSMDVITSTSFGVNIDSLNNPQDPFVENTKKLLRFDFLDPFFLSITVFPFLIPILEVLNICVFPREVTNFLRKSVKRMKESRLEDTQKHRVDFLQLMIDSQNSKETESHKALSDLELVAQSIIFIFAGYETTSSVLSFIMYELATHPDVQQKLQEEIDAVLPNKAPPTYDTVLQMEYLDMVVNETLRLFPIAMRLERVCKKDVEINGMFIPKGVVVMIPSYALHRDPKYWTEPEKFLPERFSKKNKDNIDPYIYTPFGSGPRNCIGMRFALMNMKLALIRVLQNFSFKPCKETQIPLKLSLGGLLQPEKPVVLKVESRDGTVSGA

[3] = Metabolic stability in rat plasma assessed as remaining compound levels at 1 uM after 8 hrs by LC-MS/MS analysis; format: ADME, cell-free; conditions: read-out: Stability
[4] = Effect on Wnt3A level in HEK293T cells transfected with pLibin-WNT3A plasmid at 0.1 uM after 48 hrs by Western blot method; format: ADME, cell-based; conditions: human, hek-293t
In short: (§1)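 Cells were HEK293T transfected with pLinbin-Wnt3A plasmid or vehicle control, then exposed to compound (0.1 µM) or left untreated. After 48 h, Western blot was run on both the cell lysate and the culture medium to follow Wnt3A.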

CYP2C19 = CYP2C19 (Homo sapiens, UniProt P33261); assay: Inhibition of CYP2C19 in human liver microsomes at 10 uM preincubated for 10 mins followed by NADPH addition measured after 10 mins by LC-MS/MS analysis; format: ADME
Chain of CYP2C19 (P33261 whole entry): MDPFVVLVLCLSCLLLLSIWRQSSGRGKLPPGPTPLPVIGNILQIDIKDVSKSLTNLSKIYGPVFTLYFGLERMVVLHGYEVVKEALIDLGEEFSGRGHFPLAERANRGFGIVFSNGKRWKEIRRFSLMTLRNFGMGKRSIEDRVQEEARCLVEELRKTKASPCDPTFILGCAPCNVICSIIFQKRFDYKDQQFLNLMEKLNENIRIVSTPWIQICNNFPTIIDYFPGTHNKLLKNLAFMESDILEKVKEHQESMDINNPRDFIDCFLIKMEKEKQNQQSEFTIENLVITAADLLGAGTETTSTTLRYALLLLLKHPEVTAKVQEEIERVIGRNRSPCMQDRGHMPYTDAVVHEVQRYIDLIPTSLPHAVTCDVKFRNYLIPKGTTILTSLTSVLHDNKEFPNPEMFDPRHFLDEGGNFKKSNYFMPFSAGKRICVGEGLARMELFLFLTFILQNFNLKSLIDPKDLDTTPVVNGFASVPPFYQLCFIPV

[5] = biological target: T1, Protein-serine O-palmitoleoyltransferase porcupine (Mus musculus, UniProt Q9JJJ7); assay: Inhibition of porcupine in mouse L Wnt3A cells co-cultured with HEK293 cells after 48 hrs by Super-top flash reporter gene assay; format: cell-based
T1 sequence (Q9JJJ7 whole entry): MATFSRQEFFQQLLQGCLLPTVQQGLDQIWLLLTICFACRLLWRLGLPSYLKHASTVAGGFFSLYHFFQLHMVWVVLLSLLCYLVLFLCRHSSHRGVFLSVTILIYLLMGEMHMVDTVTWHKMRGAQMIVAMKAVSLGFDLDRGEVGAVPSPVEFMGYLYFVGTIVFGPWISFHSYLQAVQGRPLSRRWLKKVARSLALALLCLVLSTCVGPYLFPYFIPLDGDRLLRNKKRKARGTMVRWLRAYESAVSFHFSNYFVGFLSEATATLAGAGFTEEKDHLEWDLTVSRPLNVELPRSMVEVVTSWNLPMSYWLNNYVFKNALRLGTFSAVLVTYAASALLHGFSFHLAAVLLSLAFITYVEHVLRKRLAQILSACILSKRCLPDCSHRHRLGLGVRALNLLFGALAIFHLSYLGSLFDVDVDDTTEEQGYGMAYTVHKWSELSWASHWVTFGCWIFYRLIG
In short: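 Readout was luminescence inhibition in a co-culture of Wnt-producing LWnt3A cells with Wnt-responding HEK293 cells. Values are geometric means of at least two runs ± SEM, with a reference inhibitor run as a standard in every assay.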

[6] = Half life in human liver microsomes at 1 uM preincubated for 10 mins followed by NADPH addition measured for 30 to 60 mins by LC-MS/MS analysis; format: ADME
CYP2C9 = CYP2C9 (Homo sapiens, UniProt P11712); assay: Inhibition of CYP2C9 in human liver microsomes at 10 uM preincubated for 10 mins followed by NADPH addition measured after 10 mins by LC-MS/MS analysis; format: ADME
Chain of CYP2C9 (P11712 whole entry): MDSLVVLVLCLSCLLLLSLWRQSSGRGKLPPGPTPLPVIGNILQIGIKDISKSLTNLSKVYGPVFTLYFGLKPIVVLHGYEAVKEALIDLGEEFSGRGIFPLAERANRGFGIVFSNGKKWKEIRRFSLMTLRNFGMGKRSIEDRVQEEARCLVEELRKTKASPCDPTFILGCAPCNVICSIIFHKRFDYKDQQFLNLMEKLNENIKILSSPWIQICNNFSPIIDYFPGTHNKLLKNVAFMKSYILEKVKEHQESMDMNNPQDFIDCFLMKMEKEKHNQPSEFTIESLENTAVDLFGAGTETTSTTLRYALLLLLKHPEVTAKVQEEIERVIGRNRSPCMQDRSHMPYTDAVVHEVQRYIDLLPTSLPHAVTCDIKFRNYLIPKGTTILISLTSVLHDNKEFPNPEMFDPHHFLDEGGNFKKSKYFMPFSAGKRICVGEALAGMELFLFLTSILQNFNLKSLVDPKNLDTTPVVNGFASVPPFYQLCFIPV

[7] = Intrinsic clearance in human liver microsomes at 1 uM preincubated for 10 mins followed by NADPH addition measured for 30 to 60 mins by LC-MS/MS analysis; format: ADME; conditions: read-out: CLH
[8] = Intrinsic clearance in rat liver microsomes at 1 uM preincubated for 10 mins followed by NADPH addition measured for 30 to 60 mins by LC-MS/MS analysis; format: ADME; conditions: read-out: CLH
[9] = Half life in mouse liver microsomes at 1 uM preincubated for 10 mins followed by NADPH addition measured for 30 to 60 mins by LC-MS/MS analysis; format: ADME
[10] = Chemical stability in simulated gastric fluid assessed as remaining compound levels at 200 uM at 40 degC after 24 hrs by HPLC method; format: ADME; conditions: read-out: Stability
In short: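 Test compound held at 200 µM in simulated gastric fluid, 40 °C for 24 h; remaining compound then assessed.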

[11] = Intrinsic clearance in mouse liver microsomes at 1 uM preincubated for 10 mins followed by NADPH addition measured for 30 to 60 mins by LC-MS/MS analysis; format: ADME; conditions: read-out: CLH
CYP1A2 = biological target: T2, CYP1A2 (Homo sapiens, UniProt P05177); assay: Inhibition of CYP1A2 in human liver microsomes at 10 uM preincubated for 10 mins followed by NADPH addition measured after 10 mins by LC-MS/MS analysis; format: ADME
T2 sequence (P05177 whole entry): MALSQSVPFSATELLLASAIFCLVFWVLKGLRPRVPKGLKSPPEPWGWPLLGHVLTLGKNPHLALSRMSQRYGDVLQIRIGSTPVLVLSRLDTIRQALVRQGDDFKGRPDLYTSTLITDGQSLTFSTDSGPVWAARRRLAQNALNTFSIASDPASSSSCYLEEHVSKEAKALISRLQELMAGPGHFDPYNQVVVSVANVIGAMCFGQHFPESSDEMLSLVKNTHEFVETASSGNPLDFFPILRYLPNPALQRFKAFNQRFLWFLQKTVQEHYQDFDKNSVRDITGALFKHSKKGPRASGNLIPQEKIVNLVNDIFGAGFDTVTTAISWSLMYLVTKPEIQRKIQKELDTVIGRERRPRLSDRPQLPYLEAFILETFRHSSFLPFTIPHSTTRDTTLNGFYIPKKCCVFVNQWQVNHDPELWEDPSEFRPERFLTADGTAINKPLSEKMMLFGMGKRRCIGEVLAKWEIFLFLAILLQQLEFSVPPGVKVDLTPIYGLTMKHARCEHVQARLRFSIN

CYP2D6 = CYP2D6 (Homo sapiens, UniProt P10635); assay: Inhibition of CYP2D6 in human liver microsomes at 10 uM using dextromethorphan as substrate preincubated for 10 mins followed by NADPH addition measured after 10 mins by LC-MS/MS analysis; format: ADME; conditions: probe dextromethorphan
Chain of CYP2D6 (P10635 whole entry): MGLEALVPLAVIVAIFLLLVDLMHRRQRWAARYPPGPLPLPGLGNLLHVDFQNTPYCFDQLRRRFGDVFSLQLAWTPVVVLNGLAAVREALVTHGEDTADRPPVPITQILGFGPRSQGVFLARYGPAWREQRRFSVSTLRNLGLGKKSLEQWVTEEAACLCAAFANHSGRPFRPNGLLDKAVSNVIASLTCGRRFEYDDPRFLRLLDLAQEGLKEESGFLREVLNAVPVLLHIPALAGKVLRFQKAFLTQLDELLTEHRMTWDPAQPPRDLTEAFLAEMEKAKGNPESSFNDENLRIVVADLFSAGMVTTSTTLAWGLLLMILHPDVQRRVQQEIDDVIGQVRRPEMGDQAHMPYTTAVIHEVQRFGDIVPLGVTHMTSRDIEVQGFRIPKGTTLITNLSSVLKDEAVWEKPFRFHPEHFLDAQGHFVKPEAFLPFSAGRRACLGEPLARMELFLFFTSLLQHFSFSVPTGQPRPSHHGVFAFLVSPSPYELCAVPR

[12] = biological target: T3, Protein-serine O-palmitoleoyltransferase porcupine (Homo sapiens) (UniProt Q9H237); assay: Inhibition of porcupine in HEK293T cells transfected with pLibin-WNT3A plasmid assessed as reduction in Wnt3A secretion into cell culture medium at 0.1 uM after 48 hrs by Western blot method; format: cell-based; conditions: HEK-293T; in short: as §1
T3 sequence (whole entry): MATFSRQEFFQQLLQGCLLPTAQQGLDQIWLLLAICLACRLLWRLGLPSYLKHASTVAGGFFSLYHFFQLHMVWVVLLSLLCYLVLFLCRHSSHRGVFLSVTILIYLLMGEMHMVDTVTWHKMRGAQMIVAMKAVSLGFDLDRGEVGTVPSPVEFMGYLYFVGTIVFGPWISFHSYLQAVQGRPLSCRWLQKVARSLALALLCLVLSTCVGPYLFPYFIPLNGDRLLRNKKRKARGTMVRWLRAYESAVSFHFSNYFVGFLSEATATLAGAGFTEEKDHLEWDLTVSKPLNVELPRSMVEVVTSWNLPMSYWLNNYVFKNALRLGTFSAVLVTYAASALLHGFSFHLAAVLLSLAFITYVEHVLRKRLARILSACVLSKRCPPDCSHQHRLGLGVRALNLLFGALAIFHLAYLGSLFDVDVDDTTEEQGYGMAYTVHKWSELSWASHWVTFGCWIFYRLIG

Work on `Cc1cc(-c2ccc(CNC(=O)c3ccc4c(c3)[nH]c3ccccc34)cc2)ccn1.Cl` yielded a solubility [1] of 0.16 µM.
`Cc1cc(-c2ncc(CNC(=O)c3ccc4c(c3)[nH]c3ccccc34)cc2F)ccn1` [listing 1 of 2 here] gave a half-life at 1 µM [2] of 1.33 h, an inhibition at 10 min, 10 µM (CYP3A4) of 69% and a remaining at 8 h, 1 µM [3] of 100%. For the same compound, the Activity [4] was “Non-Toxic”, the inhibition at 10 min, 10 µM (CYP2C19) was 59% and the IC50 [5] was 0.5 nM. For the same compound, the half-life at 1 µM [6] was 0.517 h, the inhibition at 10 min, 10 µM (CYP2C9) was 31% and the CLint scaled at 1 µM [7] was 57 mL/min/kg. The CLint scaled at 1 µM [8] was 24 mL/min/kg, the half-life at 1 µM [9] was 0.917 h and the remaining at 24 h, 200 µM [10] was 100%. The CLint scaled at 1 µM [11] was 109 mL/min/kg, the inhibition at 10 min, 10 µM (CYP1A2) was 73% and the inhibition at 10 min, 10 µM (CYP2D6) was 37%.
`Cc1cc(-c2ncc(CNC(=O)c3ccc4c(c3)[nH]c3ccccc34)cc2F)ccn1.Cl` showed a solubility [1] of 1.24 µM.
Work on `Cc1cc(-c2ccc(CNC(=O)c3ccc4c(c3)[nH]c3ccccc34)cn2)ccn1` yielded an IC50 [5] of 6.2 nM.
`Cc1cn(-c2ccc(CNC(=O)c3ccc4c(c3)[nH]c3ccccc34)cc2)cn1` gave an IC50 [5] of 119 nM.
With `Cc1cc(-c2ncc(CNC(=O)c3ccc4c(c3)[nH]c3ccccc34)cc2F)ccn1` [listing 2 of 2 here] the inhibition [12] was “Active”.
For `Cc1cc(-c2ccc(CNC(=O)c3ccc4c(c3)C(F)(F)c3ccccc3-4)cc2)ccn1`, the IC50 [5] was 60 nM.
For `Cc1cc(-c2ccc(CNC(=O)c3ccc4c(c3)[nH]c3ccccc34)cc2)ccn1`, the half-life at 1 µM [2] was 4.62 h, the inhibition at 10 min, 10 µM (CYP3A4) was 7% and the remaining at 8 h, 1 µM [3] was 100%. For the same compound, the Activity [4] was “Non-Toxic”, the inhibition at 10 min, 10 µM (CYP2C19) was 8% and the IC50 [5] was 7.5 nM. The half-life at 1 µM [6] was 0.5 h, the inhibition at 10 min, 10 µM (CYP2C9) was -22% and the CLint scaled at 1 µM [7] was 59 mL/min/kg. The CLint scaled at 1 µM [8] was 7 mL/min/kg, the half-life at 1 µM [9] was 0.717 h and the remaining at 24 h, 200 µM [10] was 100%. For the same compound, the CLint scaled at 1 µM [11] was 141 mL/min/kg, the inhibition at 10 min, 10 µM (CYP1A2) was 64% and the inhibition at 10 min, 10 µM (CYP2D6) was 9%.
For `Cc1cc(-c2ccc(CNC(=O)c3ccc4c(c3)C(=O)c3ccccc3-4)cc2)ccn1`, the IC50 [5] was 85 nM.
`Cc1cc(-c2ncc(CNC(=O)c3ccc4c5ccccc5n(C)c4c3)cc2F)ccn1` gave an IC50 [5] of 175 nM.
In the case of `Cc1cc(-c2ccc(CNC(=O)c3ccc4c(c3)Cc3ccccc3-4)cc2)ccn1`, the IC50 [5] is reported as 35 nM.
Compound `O=C(NCc1ccc2cnccc2c1)c1ccc2c(c1)[nH]c1ccccc12` has an IC50 [5] of 207 nM.
In the case of `Cc1cc(-c2ncc(CNC(=O)c3ccc4c(c3)oc3ccccc34)cc2F)ccn1`, the IC50 [5] is reported as 3.1 nM.
Compound `Cc1cc(-c2ncc(CNC(=O)c3ccc4c(c3)[nH]c3ccccc34)cc2C)ccn1` has an IC50 [5] of 10 nM.
With `Cc1cc(-c2ncc(CC(=O)Nc3ccc(-c4cnccn4)cn3)cc2C)ccn1` [WNT-974] the half-life at 1 µM [2] was 12.8 h, the remaining at 8 h, 1 µM [3] was 100% and the Activity [4] was “Non-Toxic”. For the same compound, the inhibition [12] was “Active”, the IC50 [5] was 0.9 nM and the half-life at 1 µM [6] was 9.35 h. The CLint scaled at 1 µM [7] was 2 mL/min/kg, the CLint scaled at 1 µM [8] was 3 mL/min/kg and the half-life at 1 µM [9] was 4.62 h. For the same compound, the remaining at 24 h, 200 µM [10] was 66% and the CLint scaled at 1 µM [11] was 22 mL/min/kg.
